These results are taken from ChEMBL document CHEMBL1142375, “Fluorescent 7-diethylaminocoumarin pyrrolobenzodiazepine conjugates: synthesis, DNA interaction, cytotoxicity and differential cellular localization” (Bioorg Med Chem Lett, 2008).

A word on the ΔTm: it is the change in melting temperature against a reference sample. In general, IC50 refers to the midpoint of a concentration-inhibition curve.

Calls of active or inactive are those of the source. The calls are words filed in the database; no cut-off is given here. Bounds are passed on as bounds.

Assay [1] has as its system DNA. The assay can be described thus: Binding affinity to calf thymus DNA assessed as thermal denaturation temperature at 20 uM after 4 hrs. It is filed as nucleic-acid assay. The following applies: Bos taurus.
Assay [2] relates to DNA. The assay can be described thus: Binding affinity to calf thymus DNA assessed as thermal denaturation temperature at 20 uM after 18 hrs. The settings on record: Bos taurus. In kind it is nucleic-acid assay.
For assay [3], the system named is DNA. The assay can be described thus: Binding affinity to calf thymus DNA assessed as thermal denaturation temperature at 20 uM after 72 hrs. In kind it is nucleic-acid assay. The settings on record: Bos taurus.
Assay [4] relates to LOX IMVI. Nature of the assay: Cytotoxicity against human LOXIMVI cells at 1 uM after 96 hrs by Alamar blue method. In kind it is functional, cell-based. (In general: Alamar Blue is a resazurin reagent that responds to reducing activity.)
Assay [5] deals with OVCAR-5. The assay can be described thus: Cytotoxicity against human OVCAR5 cells at 1 uM after 96 hrs by Alamar blue method. It is filed as functional, cell-based.
The test system of assay [6] is LOX IMVI. The assay can be described thus: Cytotoxicity against human LOXIMVI cells after 24 hrs by Alamar blue method. It is filed as functional, cell-based.
In assay [7] the test system is OVCAR-5. Nature of the assay: Cytotoxicity against human OVCAR5 cells after 96 hrs by Alamar blue method. It is filed as functional, cell-based. The settings on record: OVCAR-5, 96 h. Put shortly:
(§1)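 Cells were exposed to compound continuously for 96 h, and viability was read by Alamar blue. The IC50 is the mean with standard deviation of three independent experiments.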

Assay [8] relates to LOX IMVI. Nature of the assay: Cytotoxicity against human LOXIMVI cells after 96 hrs by Alamar blue method. It is filed as functional, cell-based. Put shortly: as §1

Turning to `COc1cc2c(cc1O)N=C[C@@H]1CCCN1C2=O`, the figures for the ΔTm in the assay on DNA [1], in the assay on DNA [2] and in the assay on DNA [3] were 0.5 °C, 0.7 °C and 0.8 °C, respectively.
Consider `COc1cc2c(cc1C)N=C[C@@H]1CCCN1C2=O`, for which the outcome in the assay with LOX IMVI [4] and in the assay with OVCAR-5 [5] was inactive.
`CCN(CC)c1ccc2cc(C(=O)NCCCOc3cc4c(cc3OC)C(=O)N3CCC[C@H]3C=N4)c(=O)oc2c1`: the IC50 amounted to 1.5 µM in the assay on LOX IMVI [6], 3.2 µM in the assay with OVCAR-5 [7] and 1.4 µM in the assay on LOX IMVI [8]. The values for the ΔTm with DNA [1], in the assay with DNA [2] and in the assay on DNA [3] were 3.4 °C, 3.6 °C and 3.9 °C, respectively.
`CCN(CC)c1ccc2cc(C(=O)NCCCCCCCCOc3cc4c(cc3OC)C(=O)N3CCC[C@H]3C=N4)c(=O)oc2c1`: the figures for the IC50 in the assay on OVCAR-5 [7] and in the assay on LOX IMVI [8] were 7.8 µM and 4.5 µM, respectively. The figures for the ΔTm with DNA [1], with DNA [2] and in the assay with DNA [3] were 1.4 °C, 2 °C and 2.9 °C, respectively.
For `CCOC(=O)c1cc2ccc(N(CC)CC)cc2oc1=O`, the IC50 in the assay on OVCAR-5 [7] and in the assay with LOX IMVI [8] was over 10 µM in each case. Moreover, the ΔTm in the assay on DNA [1], with DNA [2] and in the assay with DNA [3] was 0.2 °C in each case.
In the case of `CCN(CC)c1ccc2cc(C(=O)NCCCCNC(=O)CCOc3cc4c(cc3OC)C(=O)N3CCC[C@H]3C=N4)c(=O)oc2c1`, the IC50 in the assay on OVCAR-5 [7] and in the assay on LOX IMVI [8] was over 10 µM each time. For the same compound, the ΔTm worked out at 0.7 °C in the assay on DNA [1], 0.9 °C with DNA [2] and 1 °C in the assay with DNA [3].
